Consider 32 molecules from ChEMBL document CHEMBL4052828, “Discovery of 4-((7H-Pyrrolo[2,3-d]pyrimidin-4-yl)amino)-N-(4-((4-methylpiperazin-1-yl)methyl)phenyl)-1H-pyrazole-3-carboxamide (FN-1501), an FLT3- and CDK-Kinase Inhibitor with Potentially High Efficiency against Acute Myelocytic Leukemia” (J Med Chem, 2018).

One assay concerns the target CDK2/Cyclin A1 (Homo sapiens, UniProt P24941). Put plainly: Inhibition of human CDK2/Cyclin A1 using histone H1 as substrate preincubated for 20 mins followed by [gamma-33P]-ATP addition measure after 120 mins by filter binding method. Format: protein-complex assay. In short, it runs like this:
(§1)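 Compound preincubated with kinase 20 min at room temperature. Filter-binding read-out, curve-fitted IC50; mean ± SD of three independent experiments.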

The test system of assay [1] is MV4-11. Description: Growth inhibition of human MV4-11 cells at 1 uM after 72 hrs by CellTiter-Glo assay relative to control. It counts as functional. To be noted: MV4-11, 72 h, read-out: GI. Background: In ATP-based viability assays light output follows the ATP content of the culture.
For assay [2], the target named is T1, Receptor-type tyrosine-protein kinase FLT3 (Homo sapiens, UniProt P36888).
T1 sequence (P36888 whole entry): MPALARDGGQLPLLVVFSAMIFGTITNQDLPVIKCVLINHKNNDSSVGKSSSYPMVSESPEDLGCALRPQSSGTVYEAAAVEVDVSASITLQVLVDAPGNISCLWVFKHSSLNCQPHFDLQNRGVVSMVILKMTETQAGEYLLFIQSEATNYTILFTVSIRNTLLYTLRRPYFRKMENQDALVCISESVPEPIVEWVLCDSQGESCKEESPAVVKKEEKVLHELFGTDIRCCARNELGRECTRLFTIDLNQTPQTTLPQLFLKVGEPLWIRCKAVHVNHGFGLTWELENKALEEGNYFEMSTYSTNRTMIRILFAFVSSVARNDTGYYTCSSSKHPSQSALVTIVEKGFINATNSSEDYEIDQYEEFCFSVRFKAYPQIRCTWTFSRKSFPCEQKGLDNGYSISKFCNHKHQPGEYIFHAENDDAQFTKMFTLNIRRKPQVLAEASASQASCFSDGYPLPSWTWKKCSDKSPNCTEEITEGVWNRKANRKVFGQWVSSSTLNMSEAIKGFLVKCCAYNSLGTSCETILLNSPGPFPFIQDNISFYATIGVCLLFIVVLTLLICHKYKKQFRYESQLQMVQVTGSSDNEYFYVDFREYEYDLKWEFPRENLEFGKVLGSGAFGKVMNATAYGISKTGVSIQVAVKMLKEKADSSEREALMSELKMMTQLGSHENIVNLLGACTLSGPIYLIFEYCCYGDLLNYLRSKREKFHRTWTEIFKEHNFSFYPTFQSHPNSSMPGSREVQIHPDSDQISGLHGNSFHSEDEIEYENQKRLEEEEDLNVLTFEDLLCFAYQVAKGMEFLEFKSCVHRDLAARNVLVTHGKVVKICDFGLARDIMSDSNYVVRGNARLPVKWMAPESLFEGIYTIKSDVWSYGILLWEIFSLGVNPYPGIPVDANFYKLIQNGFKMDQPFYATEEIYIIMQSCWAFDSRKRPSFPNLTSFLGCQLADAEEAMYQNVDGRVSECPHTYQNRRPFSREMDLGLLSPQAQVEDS
Put plainly: Inhibition of human FLT3 using EAIYAAPFAKKK as substrate preincubated for 20 mins followed by [gamma-33P]-ATP addition measure after 120 mins by filter binding method. An outline of the steps: as §1

Assay [3] relates to MV4-11. Description: Growth inhibition of human MV4-11 cells after 72 hrs by CellTiter-Glo assay. It counts as functional, cell-based. To be noted: MV4-11, 72 h. In short, it runs like this: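 MV4-11 cells grown in IMDM with 10% FBS, 2% L-glutamine and 1% pen/strep at 37 °C, 5% CO2. Seeded at 10000 cells/well and exposed to compound at various concentrations for 72 h. Viability read by CellTiter-Glo luminescence.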

For assay [4], the target named is CDK2/Cyclin A1 (Homo sapiens) (UniProt P24941+P78396). Put plainly: Inhibition of human CDK2/Cyclin A1 assessed as residual activity at 0.123 uM using histone H1 as substrate preincubated for 20 mins followed by [gamma-33P]-ATP addition measure after 120 mins by filter binding method relative to control. It counts as protein-complex assay.
For assay [5], the target named is Receptor-type tyrosine-protein kinase FLT3 (Homo sapiens) (UniProt P36888). Put plainly: Inhibition of human FLT3 assessed as residual activity at 0.123 uM using EAIYAAPFAKKK as substrate preincubated for 20 mins followed by [gamma-33P]-ATP addition measure after 120 mins by filter binding method relative to control.
The target in assay [6] is Cyclin-dependent kinase 4/cyclin D1 (Homo sapiens, UniProt P11802). Description: Inhibition of human CDK4/Cyclin D1 using RB protein as substrate preincubated for 20 mins followed by [gamma-33P]-ATP addition measure after 120 mins by filter binding method. Format: protein-complex assay. An outline of the steps: (§2)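 Compound preincubated with kinase 20 min at room temperature. Reaction started with 10 μM [γ-33P]ATP and run 120 min at 25°C. Filter-binding read-out, curve-fitted IC50; mean ± SD of three independent experiments.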

The target of another assay is CDK6/cyclin D1 (Homo sapiens, UniProt Q00534). Description: Inhibition of human CDK6/Cyclin D1 using RB protein as substrate preincubated for 20 mins followed by [gamma-33P]-ATP addition measure after 120 mins by filter binding method. Format: protein-complex assay. An outline of the steps:
as §2

Sequence of Cyclin-dependent kinase 4/cyclin D1 (P11802 whole entry): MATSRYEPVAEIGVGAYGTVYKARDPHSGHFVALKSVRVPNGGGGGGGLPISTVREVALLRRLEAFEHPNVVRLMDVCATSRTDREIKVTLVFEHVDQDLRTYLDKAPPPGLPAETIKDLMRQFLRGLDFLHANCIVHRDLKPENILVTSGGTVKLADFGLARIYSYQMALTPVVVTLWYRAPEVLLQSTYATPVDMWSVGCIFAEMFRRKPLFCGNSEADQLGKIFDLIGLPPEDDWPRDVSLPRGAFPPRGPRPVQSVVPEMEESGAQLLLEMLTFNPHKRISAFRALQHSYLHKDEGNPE
Sequence of Cyclin-dependent kinase 4/cyclin D1 (P24385 whole entry, further chain): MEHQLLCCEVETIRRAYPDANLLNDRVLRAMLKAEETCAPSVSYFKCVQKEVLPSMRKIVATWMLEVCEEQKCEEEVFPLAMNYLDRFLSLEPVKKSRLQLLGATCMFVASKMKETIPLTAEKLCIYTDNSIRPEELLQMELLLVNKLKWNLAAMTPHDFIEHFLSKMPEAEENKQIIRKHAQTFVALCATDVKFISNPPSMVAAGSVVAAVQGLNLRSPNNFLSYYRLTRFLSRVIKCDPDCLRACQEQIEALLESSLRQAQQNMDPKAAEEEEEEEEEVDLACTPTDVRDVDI
Sequence of CDK6/cyclin D1 (P24385 whole entry): as the sequence (P24385 whole entry, further chain) above
Sequence of CDK6/cyclin D1 (Q00534 whole entry): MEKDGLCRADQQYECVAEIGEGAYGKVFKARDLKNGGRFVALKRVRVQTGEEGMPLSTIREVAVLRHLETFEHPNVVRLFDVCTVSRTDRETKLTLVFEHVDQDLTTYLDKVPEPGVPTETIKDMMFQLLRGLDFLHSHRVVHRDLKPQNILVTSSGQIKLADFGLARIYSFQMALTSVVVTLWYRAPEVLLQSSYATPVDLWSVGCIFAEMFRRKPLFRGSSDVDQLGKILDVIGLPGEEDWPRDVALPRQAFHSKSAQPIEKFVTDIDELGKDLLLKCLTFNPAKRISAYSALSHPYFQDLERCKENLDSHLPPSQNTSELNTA

One may read the IC50 as the point on the concentration scale where inhibition reaches its midpoint. A higher IC50 goes with weaker potency. As to `COc1ccc2ncnc(Nc3c[nH]nc3C(=O)Nc3ccc(CN4CCOCC4)cc3)c2c1`, the concentration for half-maximal inhibition (IC50) was found to be 29.8 nM on CDK2/Cyclin A1 and 3.78 nM in assay [2]. In addition, the inhibition of growth at 1 µM with MV4-11 [1] amounted to 53.1%.
As to `O=C(Nc1ccc(CN2CCOCC2)cc1)c1n[nH]cc1Nc1ncnc2ccccc12`, the results for the IC50 (in the assay with MV4-11 [3]; at CDK2/Cyclin A1; in assay [2]) were 23 nM, 5.3 nM and 0.588 nM, respectively.
Turning to `O=C(Nc1ccc(CN2CCOCC2)cc1)c1n[nH]cc1Nc1cc(C(F)(F)F)nc2ccccc12`, the Activity was found to be 99.7% in assay [4] and 83.2% in assay [5]. Moreover, the inhibition of growth at 1 µM with MV4-11 [1] was 4.7%.
With `CN1CCN(Cc2ccc(NC(=O)c3n[nH]cc3Nc3ncnc4occc34)cc2)CC1`, the IC50 at CDK2/Cyclin A1 is 16.5 nM; in assay [2] it was 2.56 to 2.65 nM; in assay [6], 5.67 nM; at CDK6/cyclin D1, 5.09 nM. Moreover, the inhibition of growth at 1 µM with MV4-11 [1] was determined as 94.7%.
For `COc1ccc2c(Nc3c[nH]nc3C(=O)Nc3ccc(CN4CCN(C)CC4)cc3)ccnc2c1`, the IC50 on CDK2/Cyclin A1 is 697 nM; in assay [2] it was 197 nM. Further, in the assay on MV4-11 [1], the inhibition of growth at 1 µM came to 22.6%.
Turning to `O=C(Nc1ccc(CN2CCOCC2)cc1)c1n[nH]cc1Nc1ccnc2ccccc12`, the figures for the Activity in assay [4] and in assay [5] were 57.7% and 40.8%, respectively. Further, the inhibition of growth at 1 µM in the assay with MV4-11 [1] is 42%.
On to `COc1ccc2c(Nc3c[nH]nc3C(=O)Nc3ccc(CN4CCOCC4)cc3)ccnc2c1`, for which the Activity in assay [4] was determined as 75%. Moreover, in the assay with MV4-11 [1], the inhibition of growth at 1 µM was 22.2%. The IC50 in assay [2] is 97.4 nM.
On to `Cc1csc2ncnc(Nc3c[nH]nc3C(=O)Nc3ccc(CN4CCOCC4)cc3)c12`, for which the figures for the half-maximal inhibitory concentration (IC50) (in the assay with MV4-11 [3]; at CDK2/Cyclin A1; in assay [2]) were 11 nM, 1.08 nM and 1.37 nM, respectively.
As to `CC(C)c1cc2c(Nc3c[nH]nc3C(=O)Nc3ccc(CN4CCN(C)CC4)cc3)ncnc2s1`, the IC50 at CDK2/Cyclin A1 worked out at 3.89 nM; in assay [2], 2.31 nM.
Take `CN1CCN(Cc2ccc(NC(=O)c3n[nH]cc3Nc3ccnc4ccccc34)cc2)CC1`: the Activity in assay [4] came out at 26.5%; in assay [5] it was 27.7%. The inhibition of growth at 1 µM in the assay on MV4-11 [1] was determined as 98.8%.
As to `Cc1csc2ncnc(Nc3c[nH]nc3C(=O)Nc3ccc(CN4CCN(C)CC4)cc3)c12`, the values for the IC50 (at CDK2/Cyclin A1; in assay [2]) were 4.49 nM and 0.167 nM, respectively.
On the same counts, the results for `CN1CCCN(Cc2ccc(NC(=O)c3n[nH]cc3Nc3ncnc4sccc34)cc2)CC1` are 3.03 nM and 0.32 nM.
Consider `CN1CCN(Cc2ccc(NC(=O)c3n[nH]cc3Nc3ncnc4ccsc34)cc2)CC1`, for which the IC50 in the assay on MV4-11 [3] is 23 nM; at CDK2/Cyclin A1, 9.32 nM; in assay [2] it was 0.47 nM; in assay [6] it was 3.1 nM; at CDK6/cyclin D1, 4.11 nM.
`Cc1cc2c(Nc3c[nH]nc3C(=O)Nc3ccc(CN4CCN(C)CC4)cc3)ncnc2s1` yielded an IC50 in assay [2] of 0.384 nM.
In the case of `O=C(Nc1ccc(CNC2CC2)cc1)c1n[nH]cc1Nc1ncnc2sccc12`, the IC50 worked out at 2.05 nM on CDK2/Cyclin A1 and 1.05 nM in assay [2].
On the same counts, the results for `CCN(CC)Cc1ccc(NC(=O)c2n[nH]cc2Nc2ncnc3sccc23)cc1` are 1.59 nM and 5.36 nM.
Turning to `O=C(Nc1ccc(CN2CCOCC2)cc1)c1n[nH]cc1Nc1ncnc2ccsc12`, the IC50 in the assay on MV4-11 [3] came out at 35 nM; at CDK2/Cyclin A1, 11.6 nM; in assay [2], 6.15 nM.
For `Cc1sc2ncnc(Nc3c[nH]nc3C(=O)Nc3ccc(CN4CCOCC4)cc3)c2c1C`, the IC50 in the assay on MV4-11 [3] worked out at 30 nM; on CDK2/Cyclin A1, 7.34 nM; in assay [2], 3.52 nM.
For `CN1CCN(Cc2ccc(NC(=O)c3n[nH]cc3Nc3ccnc4ccc(Br)cc34)cc2)CC1`, the values for the 50% inhibitory concentration (IC50) (at CDK2/Cyclin A1; in assay [2]) were 5.74 nM and 4.84 nM, respectively. Moreover, in the assay with MV4-11 [1], the inhibition of growth at 1 µM was 97.2%.
Regarding `Cc1sc2ncnc(Nc3c[nH]nc3C(=O)Nc3ccc(CN4CCN(C)CC4)cc3)c2c1C`, the concentration for half-maximal inhibition (IC50) worked out at 1.9 nM on CDK2/Cyclin A1 and 0.576 nM in assay [2].
As for `CCc1cc2c(Nc3c[nH]nc3C(=O)Nc3ccc(CN4CCOCC4)cc3)ncnc2s1`, the half-inhibitory concentration (IC50) amounted to 34 nM with MV4-11 [3], 3.3 nM at CDK2/Cyclin A1 and 1.56 nM in assay [2].
For the molecule `O=C(Nc1ccc(CN2CCOCC2)cc1)c1n[nH]cc1Nc1nc(Cl)nc2ccccc12`, the values for the IC50 (at CDK2/Cyclin A1; in assay [2]) were 58.6 nM and 0.958 nM, respectively. Besides, the inhibition of growth at 1 µM in the assay with MV4-11 [1] worked out at 91.1%.
With `O=C(Nc1ccc(CN2CCOCC2)cc1)c1n[nH]cc1Nc1ncnc2[nH]ccc12`, the half-inhibitory concentration (IC50) worked out at 21 nM in the assay on MV4-11 [3], 7.25 nM on CDK2/Cyclin A1 and 2.06 nM in assay [2].
As to `CCc1cc2c(Nc3c[nH]nc3C(=O)Nc3ccc(CN4CCN(C)CC4)cc3)ncnc2s1`, the IC50 was 1.87 nM at CDK2/Cyclin A1 and 0.101 nM in assay [2].
Turning to `CN1CCN(Cc2ccc(NC(=O)c3n[nH]cc3Nc3ncnc4ccccc34)cc2)CC1`, the values for the 50% inhibitory concentration (IC50) (on CDK2/Cyclin A1; in assay [2]) were 8.27 nM and 3.17 nM, respectively.
On to `O=C(Nc1c[nH]nc1C(=O)Nc1ccc(CN2CCOCC2)cc1)c1ccccc1`, for which the IC50 amounted to 450 nM in the assay on MV4-11 [3], 318 nM on CDK2/Cyclin A1 and 42.6 nM in assay [2].
As for `O=C(Nc1ccc(CN2CCOCC2)cc1)c1n[nH]cc1Nc1nccc2ccccc12`, the IC50 was 287 nM at CDK2/Cyclin A1 and 42.4 nM in assay [2]. Moreover, in the assay with MV4-11 [1], the inhibition of growth at 1 µM is 50.4%.
On to `CN1CCN(Cc2ccc(NC(=O)c3n[nH]cc3Nc3nccc4ccccc34)cc2)CC1`, for which the Activity amounted to 60.5% in assay [4] and 24.5% in assay [5].
Consider `O=C(Nc1ccc(CN2CCOCC2)cc1)c1n[nH]cc1Nc1ccnc2ccc(Br)cc12`, for which the IC50 at CDK2/Cyclin A1 stood at 24.1 nM; in assay [2] it was 16.9 nM. Also, the inhibition of growth at 1 µM in the assay on MV4-11 [1] is 93.7%.
On to `CCN(CC)Cc1ccc(NC(=O)c2n[nH]cc2Nc2ncnc3[nH]ccc23)cc1`, for which the half-maximal inhibitory concentration (IC50) on CDK2/Cyclin A1 turned out to be 13.6 nM; in assay [2], 0.13 nM.
For `COc1ccc2nccc(Nc3c[nH]nc3C(=O)Nc3ccc(CN4CCN(C)CC4)cc3)c2c1`, the Activity in assay [4] worked out at 32.5%; in assay [5], 10.4%. Also, the inhibition of growth at 1 µM in the assay with MV4-11 [1] was determined as 64.4%.
For `CC(C)c1cc2c(Nc3c[nH]nc3C(=O)Nc3ccc(CN4CCOCC4)cc3)ncnc2s1`, the IC50 with MV4-11 [3] came to 15 nM; at CDK2/Cyclin A1, 9.85 nM; in assay [2], 7.63 nM.
